MC4R antagonist – blocks human MC4R cAMP signaling | P32245 | MC4R-expressing cells, MTII-stimulated cAMP, LANCE TR-FRET | inhibition, % at 6.5 µM | actives 0.48% (n = 360,000);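 active = inhibition above its plate's cutoff, the mean of tested wells on that plate plus 3 SD, cut at about 29% in these data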
Target sequence (P32245 whole entry, looked up): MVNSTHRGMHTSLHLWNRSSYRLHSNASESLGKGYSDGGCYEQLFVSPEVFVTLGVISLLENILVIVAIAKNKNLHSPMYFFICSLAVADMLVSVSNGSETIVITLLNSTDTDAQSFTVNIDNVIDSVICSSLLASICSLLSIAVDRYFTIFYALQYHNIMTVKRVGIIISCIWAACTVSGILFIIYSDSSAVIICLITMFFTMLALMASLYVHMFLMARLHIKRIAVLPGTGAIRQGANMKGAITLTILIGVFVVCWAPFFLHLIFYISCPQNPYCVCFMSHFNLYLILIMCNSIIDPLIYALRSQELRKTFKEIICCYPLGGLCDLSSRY
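Assay system: U2OS cells stably expressing human melanocortin 4 receptor (MC4R) / Dosing: 6.5 µM / Timing: compound 30 min, challenge 1 h, detection 1 h / Measured by: Eu-cAMP/anti-cAMP TR-FRET, emission 671 nm / Replicates: singlicate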
MsrA inhibitor – inhibits bovine methionine sulfoxide reductase A | purified bovine MsrA, absorbance read-out | inhibition, % at 15.5 µM | actives 0.75% (n = 360,000)
MC4R ag barr – activates human MC4R beta-arrestin recruitment; P32245; U2OS MC4R beta-arrestin complementation, luminescence; percent of melanotan II response, DMSO zero; activation, % at 8.9 µM; actives 0.98% (n = 360,000);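 active = activation above a per-plate cutoff, the mean activation of sample wells on that plate plus 3 SD, cut at about 8% in these data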
bovine MsrA act – bovine methionine sulfoxide reductase A activation; activation, % at 10.6 µM; purified bovine MsrA, absorbance read-out; AID 602163; actives 0.3% (n = 360,000); in the data active = activation above about 7.5%
MsrA inh confirm – bovine MsrA inhibition, confirmed | purified bovine MsrA, absorbance read-out | shares compounds with MsrA inhibitor | inhibition, % at 15.5 µM | actives 41% (n = 2,300) | AID 651822;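 note: coupled to thioredoxin reductase with NADPH and selenocystamine and DMSO as substrate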
Each line names hits and unclear results; the compound was inactive in the other large screens (follow-up assays come after a bar, where shown). Hits are enriched below; roughly 2.3% of the tested compounds scored in any of these assays. Cut-off read from the data, not from the text of the source, unless noted: active = inhibition above about 4.5%; inactive = the rest.

COc1cc(/C=C/C(=O)N2CCC=CC2=O)cc(OC)c1OC	none
NC(=O)COc1ccc2cc(-c3ccccc3)c(=O)oc2c1	none
COCCN(C(=O)c1ccc(-c2ccc([N+](=O)[O-])cc2)o1)c1c(N)n(CC(C)C)c(=O)[nH]c1=O	MsrA inhibitor 4.7 | MsrA inh confirm 4.6
CCN(CC)c1ccc(C=Nc2ccc(C#N)cc2)c(O)c1	MsrA inhibitor 7.6 | MsrA inh confirm 5.6
O=C(O)C1CCC(=O)N(C2CC2)C1c1ccccc1 (stereo unspecified)	none
CC(/C=N/NC(=O)c1nnn(-c2nonc2N)c1CN(C)C)=C\c1ccco1	MsrA inhibitor 6.2 | MsrA inh confirm 7.3
CCC(=O)c1cn(CC(=O)Nc2cccc(OC)c2)c2ccccc12	none
O=C(Nc1ccc(NC(=O)c2cccs2)c(Cl)c1)c1ccco1	none
O=C(COc1ccc2c3c(c(=O)oc2c1)CCCC3)NCCN1CCOCC1	none (no result: MsrA inhibitor)
CCOc1cc(/C=N/N=C/c2ccc(O)c(OCC)c2)ccc1O	MsrA inhibitor 6.4 | MsrA inh confirm inactive
CCC(C)c1ccc(NC(=S)Nc2ccc(OC)cc2C)cc1 (stereo unspecified)	none
O=C(Nc1c(-c2ccccc2)nc2ccccn12)c1ccccc1	none
COc1ccccc1/C=N\Nc1cn[nH]c(=O)c1Cl	MsrA inhibitor 5.8 | MsrA inh confirm 4.7
CCOC(=O)C1(N(CC)CC)Sc2cc(C)ccc2NC1=O (stereo unspecified)	none
O=C(CNC(=O)c1ccco1)N=Nc1c(O)[nH]c2ccc([N+](=O)[O-])cc12	MsrA inhibitor 5.8 | MsrA inh confirm inactive
Cc1cc2n(c(=O)c1C#N)CCCN2c1ccccc1	MsrA inhibitor 6.1 | MsrA inh confirm 4.5
Cc1ccccc1N1CCN(C2CCCN(C(=O)c3snnc3C)C2)CC1 (stereo unspecified)	none
COc1ccc(/C=C2\SC(N)=NC2=O)cc1Br	MsrA inhibitor 4.7 | MsrA inh confirm inactive
Cc1ccc(NC(=O)Cn2c(O)c(N=NC(N)=S)c3ccccc32)cc1	none
O=C(Nc1ccccc1Cl)N1C2CCC1CC(O)(c1cccnc1)C2 (stereo unspecified)	none
CCOC(=O)CSc1nc2sc3c(c2c(=O)n1-c1ccc(OC)cc1)CCN(C)C3	none
Cc1ccc2nc(NC(=O)c3ccc(Br)o3)sc2c1	none
COc1cc2c(cc1OC)C(C)N(CCc1ccc(Cl)cc1)CC2 (stereo unspecified)	none
CCCc1cc(C(=O)Nc2cccnc2)no1	none
CC(=O)c1cccc(Oc2ncccn2)c1	none
CC1(C)CCCN(C(=O)c2coc(=O)c(Br)c2)C1	MsrA inhibitor 4.9 | MsrA inh confirm inactive
COc1ccc(C(=O)Nc2ccccc2C(=O)Nc2ccccc2C(=O)O)cc1	none
Cc1nc2c(C)cccn2c1/C(O)=C1\C(=O)C(=O)N(CCN(C)C)C1c1ccco1 (stereo unspecified)	MsrA inhibitor 4.7 | MsrA inh confirm inactive
CCOC(=O)CN1C(=O)C(O)(CC(=O)c2ccc3c(c2)CCCC3)c2ccccc21 (stereo unspecified)	none
O=C(Nc1ccc(Oc2ccccc2)nc1)[C@H]1O[C@@H](n2ccc(=O)[nH]c2=O)[C@H](O)[C@@H]1O	none (no result: MC4R antagonist, MC4R ag barr)
Cc1c(Nc2nc3ccccc3n3cnnc23)cccc1[N+](=O)[O-]	none
O=C(O)c1cccc(-c2ccc(/C=N/NC(=O)C3COc4ccccc4O3)o2)c1 (stereo unspecified)	MsrA inhibitor 4.7 | MsrA inh confirm inactive
Oc1ccc(/C=N/Nc2cc(N3CCOCC3)nc(N3CCOCC3)n2)cc1	MsrA inhibitor 5.8 | MsrA inh confirm 5.7
CCOc1cc(/C=N/NC(=O)c2ccc(NC(=O)C3CC3)cc2)ccc1O	MsrA inhibitor 5.3 | MsrA inh confirm inactive
CCN(CC)c1ccc(C=Nc2ccccc2C)c(O)c1	MsrA inhibitor 6.5 | MsrA inh confirm inactive
c1ccc2c(c1)nc(N1CCOCC1)c1nnnn12	MsrA inhibitor 7.5 | MsrA inh confirm 13.8
CC(=O)Nc1ccc(C(=O)Nc2ccc(S(=O)(=O)N3CCCCC3)cc2)cc1	none
COc1cc(/C=N/NC(=O)c2ccc(NC(=O)C3CCCCC3)cc2)ccc1O	none
O=C(N/C(=C/c1ccc(Br)cc1)C(=O)N1CCOCC1)c1ccco1	none
COc1cc2sc(-c3ccc(S(C)(=O)=O)cc3)c(C(=O)NCCCCO)c2cc1OC	MsrA inhibitor 5.5 | MsrA inh confirm inactive
CN(C)c1ccc(/C=C(\NC(=O)c2ccccc2)C(=O)N/N=C/c2ccc(C(=O)O)cc2)cc1	MsrA inhibitor 5.7 | MsrA inh confirm 5.4
Cc1cc(-c2ccccc2)n(-c2ccc(C(=O)NC(C)C)cc2)n1	none
COc1cc(/C=N/N2C(=O)C3C4C=CC(CC4)C3C2=O)ccc1O (stereo unspecified)	none
COc1ccc(S(=O)(=O)Nc2cc(SCC(=O)O)c(O)c3ccccc23)cc1	MsrA inhibitor 7.4 | MsrA inh confirm inactive
O=C(NC(=S)Nc1cccc(NC(=S)NC(=O)c2ccccc2)c1)c1ccccc1	none
Cc1ccc2oc(-c3ccc(C)c(NC(=S)NC(=O)c4cccs4)c3)nc2c1	none
COc1cc(OC)c(/C=N/NC(=O)c2ccncc2)cc1Br	MsrA inhibitor 5.2 | MsrA inh confirm inactive
C/C(CC(C)C)=N\Nc1ccc(S(N)(=O)=O)cc1[N+](=O)[O-]	MsrA inhibitor 11.4 | MsrA inh confirm 5.6
CCN(CC)c1nc(N)c2c(N)n(-c3ccccc3C)c(=S)c(C#N)c2c1C#N	MsrA inhibitor 8.0 | MsrA inh confirm 9.3
Cc1cc(/C=C(\C#N)C(=O)N2CCCCC2)cc(C)c1O	MsrA inhibitor 4.8 | MsrA inh confirm inactive
Cc1ccccc1C(=O)Nc1sc2c(c1C(=O)O)CCC2	none
O=C(Nc1ccc(F)c(Cl)c1)C1CC(=O)N(Cc2ccco2)C1 (stereo unspecified)	none
COc1ccc(-c2cnc3c(NC(C)=O)cc(-c4cccc(NS(C)(=O)=O)c4)cn23)cc1OC	none
O=C(NN=Cc1cccc([N+](=O)[O-])c1)c1cc(-c2cccnc2)nc2ccccc12	none
CCOc1cc(/C=N/N=C2/NC(=O)C(CC(=O)O)S2)ccc1OS(=O)(=O)c1ccc(C)cc1 (stereo unspecified)	MsrA inhibitor 5.6 | MsrA inh confirm inactive
NC(=O)CSc1nnc(-c2ccc(S(=O)(=O)N3CCCC3)cc2)o1	none
CCN(CC)c1ccc(/C=N/N(c2ccccc2)c2ccccc2)c(O)c1	none
O=C(N/N=C/c1cn(-c2cccs2)nc1-c1ccccc1)c1ccccc1O	MsrA inhibitor 5.5 | MsrA inh confirm inactive
Oc1ccc(/C=N/N=C/c2ccc(O)cc2)cc1	MsrA inhibitor 5.3 | MsrA inh confirm 5.5
COC(=O)C1=C(C(=O)OC)SC2(S1)C(C(=O)OC)=C(C(=O)OC)SC1=C2c2cc(C)ccc2NC1(C)C	MC4R antagonist 53.3, MsrA inhibitor 6.1 | MsrA inh confirm inactive
CCOC(=O)N1CCN(C(=O)CSc2nnc(-c3cccc(OC)c3)o2)CC1	none
O=C1C2C3CCC(C3)C2C(=O)N1c1ccc(OS(=O)(=O)c2ccccc2)cc1 (stereo unspecified)	none
C=CCc1ccc(OCC(O)CO)c(OC)c1 (stereo unspecified)	none
NS(=O)(=O)c1ccc2nc(NC(=O)c3ccc(Br)o3)sc2c1	MsrA inhibitor 4.8 | MsrA inh confirm 5.7
O=C(N/N=C/c1ccncc1)c1cc2ccccc2o1	MsrA inhibitor 5.8 | MsrA inh confirm inactive
COc1ccccc1CC(=O)Nc1cc2oc3ccccc3c2cc1OC	none
